pIC50: −log10 of the molar value.
Tests used:
[1] = molecular target: Serine/threonine-protein kinase B-raf (Homo sapiens, UniProt P15056, V600E); experiment: Inhibition of recombinant B-RAF-V600E mutant
In short: (§1)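 Purified recombinant kinase, 50 µL reaction. 1 µM [γ-33P]-ATP with substrate; compound added in 10% DMSO. Tested over several concentrations; IC50 in g/mL.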

[2] = molecular target: T1, Serine/threonine-protein kinase PLK4 (Homo sapiens, UniProt O00444); experiment: Inhibition of recombinant SAK
T1 sequence (O00444 whole entry): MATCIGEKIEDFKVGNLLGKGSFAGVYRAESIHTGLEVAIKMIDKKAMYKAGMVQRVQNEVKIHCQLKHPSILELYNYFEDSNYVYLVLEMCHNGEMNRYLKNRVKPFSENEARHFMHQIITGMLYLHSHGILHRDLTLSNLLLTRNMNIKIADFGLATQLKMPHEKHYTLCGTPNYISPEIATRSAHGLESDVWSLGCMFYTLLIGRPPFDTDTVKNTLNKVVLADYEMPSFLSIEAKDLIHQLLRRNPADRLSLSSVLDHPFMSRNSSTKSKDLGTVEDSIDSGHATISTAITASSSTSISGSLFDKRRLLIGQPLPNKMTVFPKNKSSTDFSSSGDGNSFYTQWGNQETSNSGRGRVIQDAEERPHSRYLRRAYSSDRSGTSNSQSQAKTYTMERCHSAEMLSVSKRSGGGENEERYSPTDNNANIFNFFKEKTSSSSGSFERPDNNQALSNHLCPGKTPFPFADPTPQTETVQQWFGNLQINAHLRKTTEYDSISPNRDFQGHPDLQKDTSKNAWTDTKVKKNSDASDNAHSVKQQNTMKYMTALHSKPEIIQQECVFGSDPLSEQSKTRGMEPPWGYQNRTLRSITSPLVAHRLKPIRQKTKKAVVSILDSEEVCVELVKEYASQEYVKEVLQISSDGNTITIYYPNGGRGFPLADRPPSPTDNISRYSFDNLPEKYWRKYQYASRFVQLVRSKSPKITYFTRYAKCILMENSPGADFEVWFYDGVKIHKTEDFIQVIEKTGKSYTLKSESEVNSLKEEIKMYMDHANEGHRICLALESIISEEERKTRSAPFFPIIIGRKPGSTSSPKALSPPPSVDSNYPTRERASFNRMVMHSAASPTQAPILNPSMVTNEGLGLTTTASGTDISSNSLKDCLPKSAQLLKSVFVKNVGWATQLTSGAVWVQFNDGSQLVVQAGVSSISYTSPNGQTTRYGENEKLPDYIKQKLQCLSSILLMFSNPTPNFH

[3] = molecular target: T2, NUAK family SNF1-like kinase 1 (Homo sapiens, UniProt O60285); experiment: Inhibition of recombinant ARK5
T2 sequence (O60285 whole entry): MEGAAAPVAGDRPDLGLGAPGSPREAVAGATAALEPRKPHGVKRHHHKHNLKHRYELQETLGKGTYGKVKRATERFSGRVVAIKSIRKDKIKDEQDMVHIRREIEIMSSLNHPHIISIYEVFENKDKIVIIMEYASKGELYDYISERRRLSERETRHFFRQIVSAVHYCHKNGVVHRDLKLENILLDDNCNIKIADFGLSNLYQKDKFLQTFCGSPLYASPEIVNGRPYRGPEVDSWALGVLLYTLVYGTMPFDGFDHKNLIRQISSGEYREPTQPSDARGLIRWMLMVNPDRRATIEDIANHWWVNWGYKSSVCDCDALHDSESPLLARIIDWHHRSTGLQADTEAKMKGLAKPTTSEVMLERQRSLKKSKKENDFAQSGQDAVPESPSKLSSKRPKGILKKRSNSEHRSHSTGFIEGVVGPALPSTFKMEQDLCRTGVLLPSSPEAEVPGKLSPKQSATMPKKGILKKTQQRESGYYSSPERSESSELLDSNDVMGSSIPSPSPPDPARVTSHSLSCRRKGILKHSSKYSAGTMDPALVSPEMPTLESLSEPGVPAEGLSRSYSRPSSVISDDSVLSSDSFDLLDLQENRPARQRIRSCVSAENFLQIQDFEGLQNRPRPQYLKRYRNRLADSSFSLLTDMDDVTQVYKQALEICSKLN

[4] = molecular target: Cyclin-dependent kinase 2 (Homo sapiens, UniProt P24941); experiment: Inhibition of recombinant CDK2/CycA; in short: as §1
[5] = molecular target: T3, Receptor-type tyrosine-protein kinase FLT3 (Homo sapiens, UniProt P36888); experiment: Inhibition of recombinant FLT3; in short: as §1
T3 sequence (P36888 whole entry): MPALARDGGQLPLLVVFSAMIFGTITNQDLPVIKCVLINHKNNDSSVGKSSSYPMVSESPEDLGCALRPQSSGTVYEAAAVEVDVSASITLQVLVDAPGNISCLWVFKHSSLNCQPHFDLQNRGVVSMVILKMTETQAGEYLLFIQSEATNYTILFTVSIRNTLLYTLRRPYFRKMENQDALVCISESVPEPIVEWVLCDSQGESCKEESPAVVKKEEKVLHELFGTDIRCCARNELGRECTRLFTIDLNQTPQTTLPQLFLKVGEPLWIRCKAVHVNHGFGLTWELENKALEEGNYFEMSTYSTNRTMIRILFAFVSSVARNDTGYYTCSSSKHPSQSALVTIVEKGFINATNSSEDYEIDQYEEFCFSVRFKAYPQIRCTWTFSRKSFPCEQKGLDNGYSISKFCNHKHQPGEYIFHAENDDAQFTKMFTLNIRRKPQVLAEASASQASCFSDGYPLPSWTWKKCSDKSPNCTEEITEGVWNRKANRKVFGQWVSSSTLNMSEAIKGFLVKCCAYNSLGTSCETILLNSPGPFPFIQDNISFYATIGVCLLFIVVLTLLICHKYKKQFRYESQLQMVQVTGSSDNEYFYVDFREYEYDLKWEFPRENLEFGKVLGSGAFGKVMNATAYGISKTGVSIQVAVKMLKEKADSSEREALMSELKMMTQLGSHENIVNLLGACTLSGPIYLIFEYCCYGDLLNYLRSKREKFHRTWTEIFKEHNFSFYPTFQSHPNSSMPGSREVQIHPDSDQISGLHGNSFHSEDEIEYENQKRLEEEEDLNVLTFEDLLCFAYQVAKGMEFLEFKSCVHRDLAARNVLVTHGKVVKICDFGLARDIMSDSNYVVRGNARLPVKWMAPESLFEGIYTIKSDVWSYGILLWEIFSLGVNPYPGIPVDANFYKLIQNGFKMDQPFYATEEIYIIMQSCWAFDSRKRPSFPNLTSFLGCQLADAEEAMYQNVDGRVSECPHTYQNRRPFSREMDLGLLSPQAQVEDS

[6] = molecular target: T4, Aurora kinase A (Homo sapiens, UniProt O14965); experiment: Inhibition of recombinant Aurora A; in short: as §1
T4 sequence (O14965 whole entry): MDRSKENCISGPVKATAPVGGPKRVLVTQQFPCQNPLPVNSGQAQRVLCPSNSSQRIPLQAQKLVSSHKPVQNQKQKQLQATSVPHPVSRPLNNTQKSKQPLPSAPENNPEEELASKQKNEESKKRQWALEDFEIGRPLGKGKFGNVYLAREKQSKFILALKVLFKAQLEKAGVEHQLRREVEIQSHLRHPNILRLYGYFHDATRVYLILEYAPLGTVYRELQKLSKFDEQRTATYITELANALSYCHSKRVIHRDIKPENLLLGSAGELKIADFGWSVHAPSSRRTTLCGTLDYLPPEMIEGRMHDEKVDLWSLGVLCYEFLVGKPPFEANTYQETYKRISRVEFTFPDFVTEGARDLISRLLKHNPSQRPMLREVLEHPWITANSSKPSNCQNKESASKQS

[7] = molecular target: RAC-alpha serine/threonine-protein kinase (Homo sapiens, UniProt P31749); experiment: Inhibition of recombinant AKT1; in short: as §1
Sequence of RAC-alpha serine/threonine-protein kinase (P31749 whole entry): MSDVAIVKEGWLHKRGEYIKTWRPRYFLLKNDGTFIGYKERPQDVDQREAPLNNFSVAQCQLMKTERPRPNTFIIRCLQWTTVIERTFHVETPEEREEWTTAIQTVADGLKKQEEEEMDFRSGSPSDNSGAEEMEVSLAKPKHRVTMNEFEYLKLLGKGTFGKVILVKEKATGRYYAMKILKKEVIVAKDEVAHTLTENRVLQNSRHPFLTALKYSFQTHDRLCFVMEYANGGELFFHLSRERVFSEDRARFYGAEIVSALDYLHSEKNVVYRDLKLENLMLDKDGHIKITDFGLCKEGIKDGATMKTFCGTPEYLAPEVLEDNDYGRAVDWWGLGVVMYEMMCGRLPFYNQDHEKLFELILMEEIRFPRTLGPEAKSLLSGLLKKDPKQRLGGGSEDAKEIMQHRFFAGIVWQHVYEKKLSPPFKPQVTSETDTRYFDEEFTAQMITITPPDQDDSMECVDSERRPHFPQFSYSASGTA

[8] = molecular target: Vascular endothelial growth factor receptor 2 (Homo sapiens, UniProt P35968); experiment: Inhibition of recombinant VEGFR2; in short: as §1
[9] = molecular target: Aurora kinase B (Homo sapiens, UniProt Q96GD4); experiment: Inhibition of recombinant Aurora B; in short: as §1
Sequence of Aurora kinase B (Q96GD4 whole entry): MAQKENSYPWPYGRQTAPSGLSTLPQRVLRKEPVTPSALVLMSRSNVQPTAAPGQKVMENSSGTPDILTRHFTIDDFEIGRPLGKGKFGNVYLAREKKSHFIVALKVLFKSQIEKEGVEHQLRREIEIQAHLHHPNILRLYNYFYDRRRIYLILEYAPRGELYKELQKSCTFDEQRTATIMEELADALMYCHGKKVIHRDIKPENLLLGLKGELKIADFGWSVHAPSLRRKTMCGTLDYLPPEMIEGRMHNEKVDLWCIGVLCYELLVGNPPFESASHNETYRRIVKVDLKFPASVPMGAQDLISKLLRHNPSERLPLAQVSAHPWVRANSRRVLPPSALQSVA

[10] = molecular target: Casein kinase II subunit alpha (Homo sapiens, UniProt P68400); experiment: Inhibition of recombinant CK2alpha1; in short: as §1
Sequence of Casein kinase II subunit alpha (P68400 whole entry): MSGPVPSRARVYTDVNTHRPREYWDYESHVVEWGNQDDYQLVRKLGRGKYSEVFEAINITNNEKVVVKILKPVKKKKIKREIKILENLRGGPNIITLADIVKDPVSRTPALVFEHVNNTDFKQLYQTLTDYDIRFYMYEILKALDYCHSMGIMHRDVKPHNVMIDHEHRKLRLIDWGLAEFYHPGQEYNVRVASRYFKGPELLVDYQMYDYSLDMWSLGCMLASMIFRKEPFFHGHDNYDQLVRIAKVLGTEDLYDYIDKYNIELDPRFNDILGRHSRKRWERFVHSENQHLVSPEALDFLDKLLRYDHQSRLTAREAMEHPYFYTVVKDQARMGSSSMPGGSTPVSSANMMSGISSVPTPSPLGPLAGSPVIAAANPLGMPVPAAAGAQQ

[11] = molecular target: Serine/threonine-protein kinase PLK1 (Homo sapiens, UniProt P53350); experiment: Inhibition of recombinant PLK1
Sequence of Serine/threonine-protein kinase PLK1 (P53350 whole entry): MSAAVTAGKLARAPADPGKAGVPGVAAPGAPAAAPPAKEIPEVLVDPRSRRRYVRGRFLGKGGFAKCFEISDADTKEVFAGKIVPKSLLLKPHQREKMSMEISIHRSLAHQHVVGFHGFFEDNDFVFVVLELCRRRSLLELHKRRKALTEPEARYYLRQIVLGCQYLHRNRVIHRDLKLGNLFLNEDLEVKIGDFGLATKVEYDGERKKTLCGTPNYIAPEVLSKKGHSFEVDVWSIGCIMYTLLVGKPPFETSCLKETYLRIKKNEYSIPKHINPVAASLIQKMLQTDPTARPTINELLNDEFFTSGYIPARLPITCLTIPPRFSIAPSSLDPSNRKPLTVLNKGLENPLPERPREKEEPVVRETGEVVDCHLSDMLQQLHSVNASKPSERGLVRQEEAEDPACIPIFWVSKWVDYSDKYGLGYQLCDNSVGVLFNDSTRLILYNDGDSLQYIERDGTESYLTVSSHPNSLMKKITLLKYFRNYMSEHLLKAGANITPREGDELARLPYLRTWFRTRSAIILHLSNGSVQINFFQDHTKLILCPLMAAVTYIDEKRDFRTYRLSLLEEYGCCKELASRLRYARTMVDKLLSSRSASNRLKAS

[12] = molecular target: Receptor tyrosine-protein kinase erbB-2 (Homo sapiens, UniProt P04626); experiment: Inhibition of recombinant ERBB2
Sequence of Receptor tyrosine-protein kinase erbB-2 (P04626 whole entry): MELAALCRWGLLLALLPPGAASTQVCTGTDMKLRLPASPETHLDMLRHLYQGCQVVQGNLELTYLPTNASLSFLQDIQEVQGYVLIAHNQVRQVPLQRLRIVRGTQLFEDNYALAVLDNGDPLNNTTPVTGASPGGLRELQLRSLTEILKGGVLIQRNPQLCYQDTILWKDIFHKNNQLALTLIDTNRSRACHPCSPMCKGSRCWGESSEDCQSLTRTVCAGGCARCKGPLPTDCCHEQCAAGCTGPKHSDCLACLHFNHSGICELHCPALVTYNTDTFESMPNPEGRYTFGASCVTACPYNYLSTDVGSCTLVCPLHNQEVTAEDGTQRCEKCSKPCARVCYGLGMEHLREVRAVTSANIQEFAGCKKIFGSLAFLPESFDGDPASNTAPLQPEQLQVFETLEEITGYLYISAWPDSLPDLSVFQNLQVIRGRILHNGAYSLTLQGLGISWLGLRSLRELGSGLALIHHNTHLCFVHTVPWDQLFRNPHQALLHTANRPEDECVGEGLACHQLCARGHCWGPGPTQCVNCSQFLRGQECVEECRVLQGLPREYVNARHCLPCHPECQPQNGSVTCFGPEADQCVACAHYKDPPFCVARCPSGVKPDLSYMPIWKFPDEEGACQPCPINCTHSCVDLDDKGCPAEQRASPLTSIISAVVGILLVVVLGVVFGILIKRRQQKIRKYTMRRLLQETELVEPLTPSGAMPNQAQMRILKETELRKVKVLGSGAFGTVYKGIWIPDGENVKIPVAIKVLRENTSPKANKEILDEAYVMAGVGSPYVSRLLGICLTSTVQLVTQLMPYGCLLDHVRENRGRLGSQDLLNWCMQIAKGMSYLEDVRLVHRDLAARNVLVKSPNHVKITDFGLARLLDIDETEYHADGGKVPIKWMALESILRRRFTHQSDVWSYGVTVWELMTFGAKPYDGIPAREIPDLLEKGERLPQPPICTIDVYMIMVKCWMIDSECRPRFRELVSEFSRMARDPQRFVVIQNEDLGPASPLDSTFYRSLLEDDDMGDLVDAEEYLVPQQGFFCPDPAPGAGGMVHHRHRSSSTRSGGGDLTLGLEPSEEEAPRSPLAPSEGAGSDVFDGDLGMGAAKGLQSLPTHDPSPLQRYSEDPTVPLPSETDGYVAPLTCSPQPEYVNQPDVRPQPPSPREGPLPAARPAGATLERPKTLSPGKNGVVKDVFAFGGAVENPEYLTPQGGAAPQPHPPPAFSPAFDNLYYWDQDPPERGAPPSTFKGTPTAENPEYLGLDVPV

[13] = molecular target: Platelet-derived growth factor receptor beta (Homo sapiens, UniProt P09619); experiment: Inhibition of recombinant PDGFRbeta
Sequence of Platelet-derived growth factor receptor beta (P09619 whole entry): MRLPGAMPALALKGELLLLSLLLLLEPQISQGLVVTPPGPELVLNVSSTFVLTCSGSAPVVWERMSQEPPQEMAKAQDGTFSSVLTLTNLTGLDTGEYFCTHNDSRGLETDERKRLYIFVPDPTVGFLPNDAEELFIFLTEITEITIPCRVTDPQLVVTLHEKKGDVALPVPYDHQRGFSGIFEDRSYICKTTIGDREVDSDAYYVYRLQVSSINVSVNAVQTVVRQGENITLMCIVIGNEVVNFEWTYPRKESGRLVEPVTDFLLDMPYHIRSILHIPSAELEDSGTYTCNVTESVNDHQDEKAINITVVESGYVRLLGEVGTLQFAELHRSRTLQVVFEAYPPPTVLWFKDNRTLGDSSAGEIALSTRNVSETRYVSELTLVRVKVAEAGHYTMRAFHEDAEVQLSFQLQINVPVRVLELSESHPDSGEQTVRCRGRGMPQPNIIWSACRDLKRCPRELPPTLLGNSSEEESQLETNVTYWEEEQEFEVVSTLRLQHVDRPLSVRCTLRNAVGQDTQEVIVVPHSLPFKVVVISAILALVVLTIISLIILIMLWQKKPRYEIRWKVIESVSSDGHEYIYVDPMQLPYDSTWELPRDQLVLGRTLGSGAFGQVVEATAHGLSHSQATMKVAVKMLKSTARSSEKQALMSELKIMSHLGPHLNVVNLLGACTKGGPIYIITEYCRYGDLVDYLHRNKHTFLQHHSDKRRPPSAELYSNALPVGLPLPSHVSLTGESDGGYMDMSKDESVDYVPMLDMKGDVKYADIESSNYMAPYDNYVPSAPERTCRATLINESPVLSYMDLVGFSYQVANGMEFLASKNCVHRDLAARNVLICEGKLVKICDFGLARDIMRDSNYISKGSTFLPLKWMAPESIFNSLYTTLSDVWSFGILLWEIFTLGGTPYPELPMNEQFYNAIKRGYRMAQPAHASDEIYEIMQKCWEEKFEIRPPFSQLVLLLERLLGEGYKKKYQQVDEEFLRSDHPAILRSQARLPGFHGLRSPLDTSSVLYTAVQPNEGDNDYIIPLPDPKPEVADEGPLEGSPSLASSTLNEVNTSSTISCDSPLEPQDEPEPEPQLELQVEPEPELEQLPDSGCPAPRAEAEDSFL

[14] = molecular target: Focal adhesion kinase 1 (Homo sapiens, UniProt Q05397); experiment: Inhibition of recombinant FAK
[15] = molecular target: Mitogen-activated protein kinase kinase kinase 8 (Homo sapiens, UniProt P41279); experiment: Inhibition of recombinant COT
[16] = molecular target: Cyclin-dependent kinase 4/G1/S-specific cyclin-D1 (Homo sapiens, UniProt P11802); experiment: Inhibition of recombinant CDK4/CycD1
Sequence of Cyclin-dependent kinase 4/G1/S-specific cyclin-D1 (P11802 whole entry): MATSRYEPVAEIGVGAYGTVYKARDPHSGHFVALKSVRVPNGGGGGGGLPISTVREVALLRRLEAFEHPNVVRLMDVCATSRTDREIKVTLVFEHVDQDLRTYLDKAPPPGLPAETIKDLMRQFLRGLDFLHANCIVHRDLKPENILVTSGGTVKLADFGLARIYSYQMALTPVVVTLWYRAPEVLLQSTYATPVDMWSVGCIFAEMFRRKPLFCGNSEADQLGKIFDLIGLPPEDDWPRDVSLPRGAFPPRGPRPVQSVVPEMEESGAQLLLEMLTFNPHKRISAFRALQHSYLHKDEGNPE
Sequence of Cyclin-dependent kinase 4/G1/S-specific cyclin-D1 (P24385 whole entry, further chain): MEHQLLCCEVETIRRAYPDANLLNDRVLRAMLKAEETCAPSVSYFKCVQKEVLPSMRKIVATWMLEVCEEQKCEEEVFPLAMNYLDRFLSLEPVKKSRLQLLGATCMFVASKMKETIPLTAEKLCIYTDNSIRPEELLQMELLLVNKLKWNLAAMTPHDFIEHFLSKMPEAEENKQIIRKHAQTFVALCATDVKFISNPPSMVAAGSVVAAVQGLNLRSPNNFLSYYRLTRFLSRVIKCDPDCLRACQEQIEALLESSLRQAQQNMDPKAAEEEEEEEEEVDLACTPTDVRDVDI

[17] = molecular target: T5, Ephrin type-B receptor 4 (Homo sapiens, UniProt P54760); experiment: Inhibition of recombinant EPHB4; in short: as §1
T5 sequence (P54760 whole entry): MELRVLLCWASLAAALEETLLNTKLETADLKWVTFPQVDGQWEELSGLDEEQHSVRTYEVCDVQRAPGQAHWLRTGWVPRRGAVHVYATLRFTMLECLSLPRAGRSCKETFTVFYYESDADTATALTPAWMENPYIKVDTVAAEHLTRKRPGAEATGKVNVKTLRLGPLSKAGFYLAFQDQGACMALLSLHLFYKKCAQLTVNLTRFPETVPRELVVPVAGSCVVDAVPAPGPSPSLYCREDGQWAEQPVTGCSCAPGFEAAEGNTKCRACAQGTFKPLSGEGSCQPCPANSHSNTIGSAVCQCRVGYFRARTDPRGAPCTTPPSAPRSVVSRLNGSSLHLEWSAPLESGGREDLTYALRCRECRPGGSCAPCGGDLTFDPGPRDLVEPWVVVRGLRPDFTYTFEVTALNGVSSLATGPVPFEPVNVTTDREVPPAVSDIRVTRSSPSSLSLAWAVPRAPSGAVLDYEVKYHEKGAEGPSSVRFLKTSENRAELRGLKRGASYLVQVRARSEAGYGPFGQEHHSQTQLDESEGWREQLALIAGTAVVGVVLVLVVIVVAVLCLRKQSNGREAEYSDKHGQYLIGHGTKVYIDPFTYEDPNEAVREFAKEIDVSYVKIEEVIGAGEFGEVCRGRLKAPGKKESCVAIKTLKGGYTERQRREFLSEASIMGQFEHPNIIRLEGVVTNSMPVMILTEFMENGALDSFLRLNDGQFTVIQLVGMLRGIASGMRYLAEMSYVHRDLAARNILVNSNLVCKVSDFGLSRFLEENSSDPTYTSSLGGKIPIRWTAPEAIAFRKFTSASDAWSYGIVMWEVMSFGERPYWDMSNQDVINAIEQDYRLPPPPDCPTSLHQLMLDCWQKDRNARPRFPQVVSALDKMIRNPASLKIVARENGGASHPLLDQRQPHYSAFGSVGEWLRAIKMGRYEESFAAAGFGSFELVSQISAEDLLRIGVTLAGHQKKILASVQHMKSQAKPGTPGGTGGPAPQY

[18] = molecular target: Angiopoietin-1 receptor (Homo sapiens, UniProt Q02763); experiment: Inhibition of recombinant TIE2
[19] = molecular target: Vascular endothelial growth factor receptor 3 (Homo sapiens, UniProt P35916); experiment: Inhibition of recombinant VEGFR3; in short: as §1
[20] = molecular target: Insulin-like growth factor 1 receptor (Homo sapiens, UniProt P08069); experiment: Inhibition of recombinant IGF1R; in short: as §1

Cc1cc(O)cc2oc(=O)c3c(O)cc(OS(=O)(=O)O)cc3c12 [Alternariol 5-O-Sulfate]
pIC50 [1]: 5.66
pIC50 [2]: 5.95
pIC50 [3]: 5.66
pIC50 [4]: 5.61
pIC50 [5]: 6.01
pIC50 [6]: 5.94
pIC50 [7]: < 4.53
pIC50 [8]: 5.69
pIC50 [9]: 6.19

COc1cc(O)c2c(=O)oc3cc(O)cc(C)c3c2c1
pIC50 [10]: < 4.44

Cc1cc(O)c(O)cc1-c1cc(O)cc(O)c1C(=O)O [Desmethylaltenusin]
pIC50 [4]: < 4.44
pIC50 [10]: < 4.44
pIC50 [7]: < 4.44
pIC50 [11]: < 4.44
pIC50 [12]: < 4.44

COc1cc(O)c(C(=O)O)c(C2=C(C)C[C@@H](O)C2=O)c1 [Alternarienonic Acid]
pIC50 [13]: < 4.44
pIC50 [14]: < 4.44
pIC50 [4]: < 4.44
pIC50 [10]: < 4.44
pIC50 [7]: < 4.44
pIC50 [15]: < 4.44
pIC50 [11]: < 4.44
pIC50 [16]: < 4.44
pIC50 [12]: < 4.44
pIC50 [17]: < 4.44
pIC50 [18]: < 4.44

COc1cc(O)c2c(=O)oc3c(O)c(O)cc(C)c3c2c1
pIC50 [19]: 5.87
pIC50 [20]: 5.50
pIC50 [2]: 5.54
pIC50 [3]: 5.92
pIC50 [5]: 5.74
pIC50 [10]: < 4.46
pIC50 [8]: 5.65

Cc1cc(O)cc2oc(=O)c3c(O)cc(O)cc3c12 [CHEBI:64983]
pIC50 [13]: 5.46
pIC50 [3]: 5.44
pIC50 [6]: 5.55
pIC50 [7]: < 4.41
pIC50 [17]: < 4.41

O=C1C[C@H](O)[C@@H]2c3c(ccc(O)c31)-c1ccc(O)c3c1[C@@]2(O)CCC3=O [Altertoxin I]
pIC50 [4]: < 4.55
pIC50 [5]: 5.73
pIC50 [10]: < 4.55
pIC50 [7]: < 4.55
pIC50 [11]: < 4.55
pIC50 [9]: 5.56
pIC50 [12]: < 4.55

Source: BindingDB's records for doi:10.1021/np070447m (2008)
